Laboratory results as given in ChEMBL document CHEMBL4765319, “Identification of a new series of flavopiridol-like structures as kinase inhibitors with high cytotoxic potency” (Eur J Med Chem, 2020).
The source made the active and inactive calls. The calls are words filed in the database; no cut-off is given here.

Key:
HCT-116 [1] = experiment: Cell cycle arrest in human HCT-116 cells assessed as increase in accumulation at G0/G1 phase after 24 hrs by propidium iodide staining-based flow cytometric analysis; assay type: functional; conditions: dose 100-500 nM
HCT-116 [2] = experiment: Cell cycle arrest in human HCT-116 cells assessed as increase in accumulation at G2/M phase after 24 hrs by propidium iodide staining-based flow cytometric analysis; assay type: functional; conditions: dose 100-500 nM
[3] = target: T1, Glycogen synthase kinase-3 beta (Homo sapiens, UniProt P49841); experiment: Inhibition of human GSK3beta assessed as residual activity at 10 uM in presence of ATP by ADP-glo luminescent assay relative to control
T1 sequence (P49841 whole entry, looked up): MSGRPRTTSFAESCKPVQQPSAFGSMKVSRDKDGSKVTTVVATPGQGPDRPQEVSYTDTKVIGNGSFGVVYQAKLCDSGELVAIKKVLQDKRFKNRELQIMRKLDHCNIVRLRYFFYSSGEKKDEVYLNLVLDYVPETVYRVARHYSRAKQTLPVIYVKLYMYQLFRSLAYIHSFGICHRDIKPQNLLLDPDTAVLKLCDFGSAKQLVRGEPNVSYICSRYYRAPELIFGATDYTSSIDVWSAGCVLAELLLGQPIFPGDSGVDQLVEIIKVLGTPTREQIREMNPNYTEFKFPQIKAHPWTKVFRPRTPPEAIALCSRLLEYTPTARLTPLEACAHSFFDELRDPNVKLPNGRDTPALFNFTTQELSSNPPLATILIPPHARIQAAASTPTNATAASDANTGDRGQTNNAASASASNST
How it was run: (§1)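 Human kinases assayed by ADP-Glo luminescence with 10 μM ATP, compound at 10 or 1 μM. Activity is expressed as % of maximal activity relative to a DMSO control, mean n = 2.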

K562 [4] = experiment: Cell cycle arrest in human K562 cells assessed as accumulation at G0/G1 phase at 50 nM after 24 hrs by propidium iodide staining-based flow cytometric analysis (reference value: 21.4 %); assay type: functional
K562 [5] = experiment: Cell cycle arrest in human K562 cells assessed as increase in accumulation at G0/G1 phase after 24 hrs by propidium iodide staining-based flow cytometric analysis; assay type: functional; conditions: dose 25-100 nM
K562 [6] = experiment: Antiproliferative activity against human K562 cells assessed as reduction in cell viability incubated for 72 hrs by CellTiter-Blue resazurin fluorescence assay; conditions: K562, 72 h
HCT-116 [7] = experiment: Cell cycle arrest in human HCT-116 cells assessed as accumulation at G0/G1 phase at 200 nM after 24 hrs by propidium iodide staining-based flow cytometric analysis (reference value: 20.9 %); assay type: functional
SK-OV-3 = experiment: Antiproliferative activity against human SKOV3 cells assessed as reduction in cell viability incubated for 72 hrs by CellTiter-Blue fluorescence assay; conditions: SK-OV-3, 72 h
Leishmania major = experiment: Inhibition of Leishmania major CK1 assessed as residual activity at 1 uM in presence of ATP by ADP-glo luminescent assay relative to control
[8] = target: Cyclin-dependent kinase 5/CDK5 activator 1 (Homo sapiens, UniProt Q00535); experiment: Inhibition of human CDK5/p25 in presence of ATP by ADP-glo luminescent assay; assay type: protein-complex assay
Sequence of Cyclin-dependent kinase 5/CDK5 activator 1 (Q00535 whole entry): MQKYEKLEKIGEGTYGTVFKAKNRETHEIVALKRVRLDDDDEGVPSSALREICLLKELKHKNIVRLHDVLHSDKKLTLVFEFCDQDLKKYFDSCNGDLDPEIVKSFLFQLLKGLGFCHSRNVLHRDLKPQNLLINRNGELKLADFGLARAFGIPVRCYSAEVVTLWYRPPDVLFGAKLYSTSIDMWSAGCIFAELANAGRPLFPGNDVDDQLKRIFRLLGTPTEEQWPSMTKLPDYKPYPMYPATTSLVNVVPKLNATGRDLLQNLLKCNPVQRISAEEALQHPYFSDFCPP
Sequence of Cyclin-dependent kinase 5/CDK5 activator 1 (Q15078 whole entry, further chain): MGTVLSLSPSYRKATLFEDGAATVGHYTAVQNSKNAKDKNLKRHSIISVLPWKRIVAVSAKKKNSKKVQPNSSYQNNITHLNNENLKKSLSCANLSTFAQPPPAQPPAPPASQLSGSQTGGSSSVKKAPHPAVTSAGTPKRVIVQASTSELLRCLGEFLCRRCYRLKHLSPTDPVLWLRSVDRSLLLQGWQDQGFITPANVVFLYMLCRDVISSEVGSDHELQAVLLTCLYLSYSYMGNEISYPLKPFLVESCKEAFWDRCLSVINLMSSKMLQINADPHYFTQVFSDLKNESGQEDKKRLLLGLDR
How it was run: (§2)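 Human kinases tested over roughly 0.0003–10 μM by ADP-Glo luminescence with 10 μM ATP, in duplicate. IC50 is taken from dose-response curves.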

HCT-116 [9] = experiment: Cell cycle arrest in human HCT-116 cells assessed as accumulation at G0/G1 phase at 500 nM after 24 hrs by propidium iodide staining-based flow cytometric analysis (reference value: 20.9 %); assay type: functional
SK-BR-3 = experiment: Antiproliferative activity against human SK-BR-3 cells assessed as reduction in cell viability incubated for 72 hrs by CellTiter-Blue fluorescence assay; conditions: SK-BR-3, 72 h
[10] = target: T1, Glycogen synthase kinase-3 beta; experiment: Inhibition of human GSK3beta assessed as residual activity at 1 uM in presence of ATP by ADP-glo luminescent assay relative to control; how it was run: as §1
MIA PaCa-2 [11] = experiment: Potency index, ratio of flavopiridol IC50 to test compound IC50 for human MIA PaCa-2 cells assessed as reduction in cell viability incubated for 72 hrs by CellTiter-Blue resazurin fluorescence assay
CDK2/Cyclin A2 = CDK2/Cyclin A2 (Homo sapiens, UniProt P24941); experiment: Inhibition of human CDK2/cyclin A in presence of ATP by ADP-glo luminescent assay; assay type: protein-complex assay; how it was run: as §2
MIA PaCa-2 [12] = experiment: Antiproliferative activity against human MIA PaCa-2 cells assessed as reduction in cell viability incubated for 72 hrs by CellTiter-Blue fluorescence assay; conditions: MIA PaCa-2, 72 h
[13] = target: T1, Glycogen synthase kinase-3 beta; experiment: ATP competitive inhibition of human GSK3beta at 500 nM in presence of ATP by ADP-glo luminescent assay
How it was run: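 HsGSK3β activity by ADP-Glo luminescence with 500 nM inhibitor, or without it, across ATP 3.125 to 100 μM. Residual activity is given as % of a DMSO control, mean (n = 3) ± SD.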

NCI-N87 = experiment: Antiproliferative activity against human NCI-N87 cells assessed as reduction in cell viability incubated for 72 hrs by CellTiter-Blue fluorescence assay; conditions: NCI-N87, 72 h
HCT-116 [14] = experiment: Cell cycle arrest in human HCT-116 cells assessed as accumulation at S phase at 100 nM after 24 hrs by propidium iodide staining-based flow cytometric analysis (reference value: 47.6 %); assay type: functional
Sus scrofa = organism: Sus scrofa; experiment: Inhibition of porcine GSK3alpha/beta assessed as residual activity at 10 uM in presence of ATP by ADP-glo luminescent assay relative to control
How it was run: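 Porcine brain GSK3α/β, native and affinity-purified. Assayed by ADP-Glo luminescence with 10 μM ATP and 0.010 μg/μl GS-1 peptide substrate. Buffer A: 10 mM MgCl2, 1 mM EGTA, 1 mM DTT, 25 mM Tris-HCl pH 7.5, 50 μg/ml heparin. Compound tested at 10 or 1 μM. Result is % of maximal activity versus DMSO control, mean of n = 2.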

K562 [15] = experiment: Cell cycle arrest in human K562 cells assessed as accumulation at G2/M phase at 100 nM after 24 hrs by propidium iodide staining-based flow cytometric analysis (reference value: 12.9 %); assay type: functional
K562 [16] = experiment: Cell cycle arrest in human K562 cells assessed as accumulation at G2/M phase at 50 nM after 24 hrs by propidium iodide staining-based flow cytometric analysis (reference value: 12.9 %); assay type: functional
HCT-116 [17] = experiment: Cell cycle arrest in human HCT-116 cells assessed as accumulation at S phase at 500 nM after 24 hrs by propidium iodide staining-based flow cytometric analysis (reference value: 47.6 %); assay type: functional
HCT-116 [18] = experiment: Cell cycle arrest in human HCT-116 cells assessed as accumulation at G2/M phase at 500 nM after 24 hrs by propidium iodide staining-based flow cytometric analysis (reference value: 31.5 %); assay type: functional

For `CN1CC=C(c2c(O)cc(O)c3c(=O)cc(-c4ccc(Sc5nc6ccccc6n5C)cc4Cl)oc23)CC1`, the Activity (HCT-116 [1]) was “Dose-dependent effect”, the Activity (HCT-116 [2]) was “Dose-dependent effect” and the Activity [3] was 2%. For the same molecule, the Activity (K562 [4]) was 27.8%, the Activity (K562 [5]) was “Dose-dependent effect” and the IC50 (K562 [6]) was 0.0508 µM. For the same molecule, the Activity (HCT-116 [7]) was 26%, the IC50 (SK-OV-3) was 0.094 µM and the Activity (Leishmania major) was 62%. The IC50 [8] was 1.09 µM, the Activity (HCT-116 [9]) was 34.8% and the IC50 (SK-BR-3) was 0.0537 µM. For the same molecule, the Activity [10] was 12%, the “Ratio IC50” value (MIA PaCa-2 [11]) was “<=6” and the IC50 (CDK2/Cyclin A2) was 1.73 µM. The IC50 (MIA PaCa-2 [12]) was 0.0529 µM, the inhibition [13] was “Active” and the IC50 (NCI-N87) was 0.049 µM. The Activity (HCT-116 [14]) was 48.7%, the Activity (Sus scrofa) was 10% and the Activity (K562 [15]) was 28.7%. For the same molecule, the Activity (K562 [16]) was 22.7%, the Activity (HCT-116 [17]) was 25.1% and the Activity (HCT-116 [18]) was 40%.
